Published values collected from several papers.
Lines come from different studies, so protocols differ.
Target: Serine/threonine-protein kinase TAO2 (TAOK2, Homo sapiens, UniProt Q9UL54)
Residues used in one study (Q9UL54 1-1235): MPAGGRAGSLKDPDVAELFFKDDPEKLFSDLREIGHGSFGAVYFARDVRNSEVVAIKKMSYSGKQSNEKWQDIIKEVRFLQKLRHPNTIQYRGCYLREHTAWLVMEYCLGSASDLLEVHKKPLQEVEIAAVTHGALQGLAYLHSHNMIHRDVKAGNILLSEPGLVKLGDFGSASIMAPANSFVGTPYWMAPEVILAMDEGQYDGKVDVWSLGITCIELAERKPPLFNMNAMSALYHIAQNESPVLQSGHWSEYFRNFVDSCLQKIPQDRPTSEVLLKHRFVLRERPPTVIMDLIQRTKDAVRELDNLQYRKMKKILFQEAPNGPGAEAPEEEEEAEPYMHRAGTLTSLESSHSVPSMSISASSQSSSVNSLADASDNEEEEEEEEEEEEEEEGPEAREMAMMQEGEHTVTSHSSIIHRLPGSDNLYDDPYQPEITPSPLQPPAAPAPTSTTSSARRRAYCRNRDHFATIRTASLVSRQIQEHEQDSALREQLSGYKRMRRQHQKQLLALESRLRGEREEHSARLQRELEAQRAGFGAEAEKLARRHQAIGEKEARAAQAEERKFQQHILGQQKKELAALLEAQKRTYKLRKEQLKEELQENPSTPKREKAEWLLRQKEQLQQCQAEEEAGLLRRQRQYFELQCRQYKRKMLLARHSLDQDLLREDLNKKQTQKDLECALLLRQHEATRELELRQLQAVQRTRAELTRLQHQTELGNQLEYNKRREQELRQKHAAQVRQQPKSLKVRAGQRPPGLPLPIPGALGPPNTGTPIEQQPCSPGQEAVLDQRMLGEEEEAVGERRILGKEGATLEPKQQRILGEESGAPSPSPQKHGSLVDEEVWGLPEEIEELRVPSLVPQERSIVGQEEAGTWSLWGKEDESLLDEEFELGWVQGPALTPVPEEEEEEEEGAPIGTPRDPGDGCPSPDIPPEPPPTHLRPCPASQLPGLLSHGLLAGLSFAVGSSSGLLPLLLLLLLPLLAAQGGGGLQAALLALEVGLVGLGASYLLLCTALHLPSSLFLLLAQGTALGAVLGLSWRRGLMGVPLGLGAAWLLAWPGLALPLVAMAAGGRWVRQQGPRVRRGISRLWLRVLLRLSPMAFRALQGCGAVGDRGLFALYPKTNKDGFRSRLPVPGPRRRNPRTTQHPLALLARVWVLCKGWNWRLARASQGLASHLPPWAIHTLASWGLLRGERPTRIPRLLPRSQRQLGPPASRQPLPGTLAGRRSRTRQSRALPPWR

CC(=O)N1CCC(c2ccc(C(=O)NC3=NCCN3)cc2C(F)(F)F)CC1  remaining binding (cell-free assay; competition with immobilised ligand; 1 µM): 100%
CCCOc1ccc(OC)c(F)c1C(=O)c1ccc(C(=O)N[C@@H]2CNC[C@H]2NC(=O)c2ccc3[nH]ncc3c2)cc1  remaining activity (enzyme activity; inhibitor; 10 µM): 95%
CC(C)(C)c1nc2c(s1)c1nc(N)ncc1c1ccc(NS(=O)(=O)c3c(F)cccc3F)c(F)c12  remaining activity (enzyme activity; inhibitor; radiometric; 1 µM): 84%
Nc1ncnc2occ(-c3ccc(NC(=O)Nc4cc(C(F)(F)F)ccc4F)cc3)c12  remaining signal (cell-free assay; inhibitor; 20 µM): 0%
O=C1CCc2cc(Nc3cc(OC4CCOCC4)c([N+](=O)[O-])cc3Cl)ccc2N1  remaining binding (cell-free assay; competition with immobilised ligand; 1 µM): 82%
CN1CC(Oc2cnc(C#N)cc2-c2ccn3nc(NC(=O)C4CC4)cc3c2)C1  inhibition (enzyme activity; inhibitor; 1 µM): 0%
CCCOc1ccc([C@H]2[C@H](C(=O)O)[C@@H](c3ccc4c(c3)OCO4)CN2CC(=O)Nc2c(CC)cccc2CC)cc1  remaining binding (cell-free assay; competition with immobilised ligand; 1 µM): 74%
O=[N+]([O-])c1cccc2[nH]c(CNc3nc(N4CCOCC4)nc4c3ncn4-c3ccsc3)nc12  binding vs control (binding; competition with immobilised ligand; 10 µM): 84%
O=C(NS(=O)(=O)c1ccc(NCC2CCOCC2)c([N+](=O)[O-])c1)c1ccc(N2CCN(Cc3ccc(C(F)(F)F)cc3-c3ccc(Cl)cc3)CC2)cc1Oc1cnc2[nH]ccc2c1  remaining binding (cell-free assay; competition with immobilised ligand; 1 µM): 82%
CCN(CC)CCNC(=O)c1c(C)[nH]c(/C=C2\C(=O)Nc3ccc(F)cc32)c1C  inhibition (enzyme activity; inhibitor; 0.3 µM): -3%
O=C(N1CCS(=O)(=O)CC1)N1C[C@H](c2ccc(OC(F)(F)F)cc2)C[C@H](c2nc(C3CC3)no2)C1  remaining binding (cell-free assay; competition with immobilised ligand; 1 µM): 100%
COc1cccc2c(NCc3ccccc3)nc(-n3c(N)nc4ccccc43)nc12  inhibition (target engagement in cells; inhibitor; chemoproteomics; 20 mM): -6.8%
CNC(=O)c1cc(Oc2ccc(NC(=O)Nc3ccc(Cl)c(C(F)(F)F)c3)cc2)ccn1  inhibition (enzyme activity; inhibitor; 10 µM): 102%
c1ccc(CNc2nc(N3CCOc4ccccc43)nc3c2CCCC3)cc1  inhibition (target engagement in cells; inhibitor; chemoproteomics; 20 mM): -2.6%
COc1cc(-c2cc(-c3ccc(N4CCNCC4)cc3)cnc2C)cc(OC)c1OC  inhibition (enzyme activity; inhibitor; 0.1 µM): 2%
Cc1ccc(Nc2nccc(N(C)c3ccc4c(C)n(C)nc4c3)n2)cc1S(N)(=O)=O  inhibition (enzyme activity; inhibitor; 0.3 µM): 43%
Cc1cc(NC(=O)c2cccc3cc(-c4cccc5[nH]nc(N)c45)ccc23)ccc1F  activity vs control (enzyme activity; inhibitor; 0.1 µM): 86%
